How the values were obtained:
Type in all cases: functional
[1] = Growth inhibition of human Hs 578T cells at 10 uM after 48 hrs by coulter counter method; conditions: read-out: GI
In short: (§1)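 Single high-dose NCI 60-cell-line panel screen across nine tumor subpanels. Test solutions (0.2 mL) were added in duplicate to wells holding 1.8 mL of culture at 6 × 10⁴ cells/mL. Controls got PBS and DMSO at identical dilutions. Incubation was 48 h at 37 °C in humidified 5% CO₂. Cells were diluted 10-fold in saline, Coulter-counted and dilution-corrected. Results were expressed as percent growth inhibition versus control.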

[2] = test system: UACC-62; test: Growth inhibition of human UACC62 cells at 10 uM after 48 hrs by coulter counter method; conditions: UACC-62, 48 h, read-out: GI; in short: as §1
[3] = test system: PC-3; test: Growth inhibition of human PC3 cells at 10 uM after 48 hrs by coulter counter method; conditions: PC-3, 48 h, read-out: GI; in short: as §1
[4] = test system: SK-MEL-2; test: Growth inhibition of human SK-MEL-2 cells at 10 uM after 48 hrs by coulter counter method; conditions: SK-MEL-2, 48 h, read-out: GI; in short: as §1
[5] = test system: NCI-H522; test: Growth inhibition of human NCI-H522 cells at 10 uM after 48 hrs by coulter counter method; conditions: NCI-H522, 48 h, read-out: GI; in short: as §1
[6] = test system: COLO 205; test: Growth inhibition of human COLO205 cells at 10 uM after 48 hrs by coulter counter method; conditions: COLO 205, 48 h, read-out: GI; in short: as §1
[7] = test system: SK-MEL-28; test: Growth inhibition of human SK-MEL-28 cells at 10 uM after 48 hrs by coulter counter method; conditions: SK-MEL-28, 48 h, read-out: GI; in short: as §1
[8] = test system: CCRF-CEM; test: Growth inhibition of human CCRF-CEM cells at 10 uM after 48 hrs by coulter counter method; conditions: read-out: GI; in short: as §1
[9] = test system: BT-549; test: Growth inhibition of human BT549 cells at 10 uM after 48 hrs by coulter counter method; conditions: BT-549, 48 h, read-out: GI; in short: as §1
[10] = test system: MDA-MB-468; test: Growth inhibition of human MDA-MB-468 cells at 10 uM after 48 hrs by coulter counter method; conditions: MDA-MB-468, 48 h, read-out: GI; in short: as §1
[11] = test system: SR; test: Growth inhibition of human SR cells at 10 uM after 48 hrs by coulter counter method; conditions: read-out: GI; in short: as §1
[12] = test system: MDA-MB-231; test: Growth inhibition of human MDA-MB-231 cells at 10 uM after 48 hrs by coulter counter method; conditions: MDA-MB-231, 48 h, read-out: GI; in short: as §1
[13] = test system: SF-539; test: Growth inhibition of human SF539 cells at 10 uM after 48 hrs by coulter counter method; conditions: SF-539, 48 h, read-out: GI; in short: as §1
[14] = test system: HL-60(TB); test: Growth inhibition of human HL-60(TB) cells at 10 uM after 48 hrs by coulter counter method; conditions: HL-60, 48 h, read-out: GI
In short: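 Part of the NCI 60-cell-line single-high-dose panel. Cells were seeded at 6 × 10⁴ cells/mL with test solution in duplicate wells, alongside PBS/DMSO controls at identical dilutions. Plates were held 48 h at 37 °C in a humidified 5% CO₂ incubator. Cells were then diluted 10-fold in saline and counted by Coulter counter, with counts corrected for dilution. Results are percent growth of treated cells, reported as GI %.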

[15] = test system: CAKI-1; test: Growth inhibition of human Caki1 cells at 10 uM after 48 hrs by coulter counter method; conditions: CAKI-1, 48 h, read-out: GI; in short: as §1
[16] = test system: IGROV-1; test: Growth inhibition of human IGROV1 cells at 10 uM after 48 hrs by coulter counter method; conditions: IGROV-1, 48 h, read-out: GI; in short: as §1
[17] = test system: M14; test: Growth inhibition of human M14 cells at 10 uM after 48 hrs by coulter counter method; conditions: M14, 48 h, read-out: GI; in short: as §1
[18] = test system: HT-29; test: Growth inhibition of human HT-29 cells at 10 uM after 48 hrs by coulter counter method; conditions: HT-29, 48 h, read-out: GI; in short: as §1
[19] = test system: A549; test: Growth inhibition of human A549 cells at 10 uM after 48 hrs by coulter counter method; conditions: A549, 48 h, read-out: GI; in short: as §1
[20] = test system: NCI-H226; test: Growth inhibition of human NCI-H226 cells at 10 uM after 48 hrs by coulter counter method; conditions: NCI-H226, 48 h, read-out: GI; in short: as §1
[21] = test system: HOP-92; test: Growth inhibition of human HOP92 cells at 10 uM after 48 hrs by coulter counter method; conditions: HOP-92, 48 h, read-out: GI; in short: as §1
[22] = test system: U-251; test: Growth inhibition of human U251 cells at 10 uM after 48 hrs by coulter counter method; conditions: U-251, 48 h, read-out: GI; in short: as §1
[23] = test system: T47D; test: Growth inhibition of human T47D cells at 10 uM after 48 hrs by coulter counter method; conditions: read-out: GI; in short: as §1
[24] = test system: K562; test: Growth inhibition of human K562 cells at 10 uM after 48 hrs by coulter counter method; conditions: K562, 48 h, read-out: GI; in short: as §1
[25] = test system: 786-0; test: Growth inhibition of human 786-0 cells at 10 uM after 48 hrs by coulter counter method; conditions: 786-0, 48 h, read-out: GI; in short: as §1
[26] = test system: HCT-116; test: Growth inhibition of human HCT116 cells at 10 uM after 48 hrs by coulter counter method; conditions: HCT-116, 48 h, read-out: GI; in short: as §1
[27] = test system: MOLT-4; test: Growth inhibition of human MOLT4 cells at 10 uM after 48 hrs by coulter counter method; conditions: MOLT-4, 48 h, read-out: GI; in short: as §1
[28] = test system: SK-OV-3; test: Growth inhibition of human SKOV3 cells at 10 uM after 48 hrs by coulter counter method; conditions: SK-OV-3, 48 h, read-out: GI; in short: as §1
[29] = test system: OVCAR-4; test: Growth inhibition of human OVCAR4 cells at 10 uM after 48 hrs by coulter counter method; conditions: OVCAR-4, 48 h, read-out: GI; in short: as §1
[30] = test system: KM12; test: Growth inhibition of human KM12 cells at 10 uM after 48 hrs by coulter counter method; conditions: KM12, 48 h, read-out: GI; in short: as §1
[31] = test system: SF-268; test: Growth inhibition of human SF268 cells at 10 uM after 48 hrs by coulter counter method; conditions: SF-268, 48 h, read-out: GI; in short: as §1
[32] = test system: NCI-H23; test: Growth inhibition of human NCI-H23 cells at 10 uM after 48 hrs by coulter counter method; conditions: NCI-H23, 48 h, read-out: GI; in short: as §1
[33] = test system: SN12C; test: Growth inhibition of human SN12C cells at 10 uM after 48 hrs by coulter counter method; conditions: read-out: GI; in short: as §1
[34] = test system: MCF7; test: Growth inhibition of human MCF7 cells at 10 uM after 48 hrs by coulter counter method; conditions: MCF7, 48 h, read-out: GI; in short: as §1
[35] = test system: UO-31; test: Growth inhibition of human UO31 cells at 10 uM after 48 hrs by coulter counter method; conditions: UO-31, 48 h, read-out: GI; in short: as §1
[36] = test system: SNB-75; test: Growth inhibition of human SNB75 cells at 10 uM after 48 hrs by coulter counter method; conditions: SNB-75, 48 h, read-out: GI; in short: as §1
[37] = test system: OVCAR-8; test: Growth inhibition of human OVCAR8 cells at 10 uM after 48 hrs by coulter counter method; conditions: OVCAR-8, 48 h, read-out: GI; in short: as §1

SMILES: O=C1Nc2ccc(C(=O)Nc3ccccn3)cc2C(c2ccc(Cl)cc2)N1 (centres undefined)
- inhibition of growth at 10 µM [1]: 30%
- inhibition of growth at 10 µM [2]: 30%
- inhibition of growth at 10 µM [3]: 32.9%
- inhibition of growth at 10 µM [4]: 30%
- inhibition of growth at 10 µM [5]: 30%
- inhibition of growth at 10 µM [6]: 30%
- inhibition of growth at 10 µM [7]: 30%
- inhibition of growth at 10 µM [8]: 30%
- inhibition of growth at 10 µM [9]: 31.8%
- inhibition of growth at 10 µM [10]: 30%
- inhibition of growth at 10 µM [11]: 30%
- inhibition of growth at 10 µM [12]: 30%
- inhibition of growth at 10 µM [13]: 30%
- inhibition of growth at 10 µM [14]: 30%
- inhibition of growth at 10 µM [15]: 30%
- inhibition of growth at 10 µM [16]: 30%
- inhibition of growth at 10 µM [17]: 30%
- inhibition of growth at 10 µM [18]: 37.4%
- inhibition of growth at 10 µM [19]: 30%
- inhibition of growth at 10 µM [20]: 30%
- inhibition of growth at 10 µM [21]: 30%
- inhibition of growth at 10 µM [22]: 30%
- inhibition of growth at 10 µM [23]: 44.9%
- inhibition of growth at 10 µM [24]: 30%
- inhibition of growth at 10 µM [25]: 30%
- inhibition of growth at 10 µM [26]: 39.8%
- inhibition of growth at 10 µM [27]: 33.9%
- inhibition of growth at 10 µM [28]: 30%
- inhibition of growth at 10 µM [29]: 30%
- inhibition of growth at 10 µM [30]: 30%
- inhibition of growth at 10 µM [31]: 30%
- inhibition of growth at 10 µM [32]: 30.4%
- inhibition of growth at 10 µM [33]: 30%
- inhibition of growth at 10 µM [34]: 39.2%
- inhibition of growth at 10 µM [35]: 41.8%
- inhibition of growth at 10 µM [36]: 30%
- inhibition of growth at 10 µM [37]: 30%

SMILES: COc1ccc(C2NC(=O)Nc3ccc(C(=O)Nc4ccccn4)cc32)cc1 (centres undefined)
- inhibition of growth at 10 µM [1]: 30%
- inhibition of growth at 10 µM [2]: 30%
- inhibition of growth at 10 µM [3]: 30%
- inhibition of growth at 10 µM [4]: 30%
- inhibition of growth at 10 µM [5]: 30%
- inhibition of growth at 10 µM [6]: 30%
- inhibition of growth at 10 µM [7]: 30%
- inhibition of growth at 10 µM [8]: 30%
- inhibition of growth at 10 µM [9]: 30%
- inhibition of growth at 10 µM [10]: 30%
- inhibition of growth at 10 µM [11]: 30%
- inhibition of growth at 10 µM [12]: 30%
- inhibition of growth at 10 µM [13]: 30%
- inhibition of growth at 10 µM [14]: 30%
- inhibition of growth at 10 µM [15]: 30%
- inhibition of growth at 10 µM [16]: 30%
- inhibition of growth at 10 µM [17]: 30%
- inhibition of growth at 10 µM [18]: 30%
- inhibition of growth at 10 µM [19]: 30%
- inhibition of growth at 10 µM [20]: 30%
- inhibition of growth at 10 µM [21]: 30%
- inhibition of growth at 10 µM [22]: 30%
- inhibition of growth at 10 µM [23]: 37.6%
- inhibition of growth at 10 µM [24]: 30%
- inhibition of growth at 10 µM [25]: 30%
- inhibition of growth at 10 µM [26]: 30%
- inhibition of growth at 10 µM [27]: 30%
- inhibition of growth at 10 µM [28]: 30%
- inhibition of growth at 10 µM [29]: 30%
- inhibition of growth at 10 µM [30]: 30%
- inhibition of growth at 10 µM [31]: 30%
- inhibition of growth at 10 µM [32]: 30%
- inhibition of growth at 10 µM [33]: 30%
- inhibition of growth at 10 µM [34]: 30%
- inhibition of growth at 10 µM [35]: 34.3%
- inhibition of growth at 10 µM [36]: 30%
- inhibition of growth at 10 µM [37]: 30%
